Reference: ChEMBL document CHEMBL1140698, “Design, synthesis, and anti-inflammatory properties of orally active 4-(phenylamino)-pyrrolo[2,1-f][1,2,4]triazine p38alpha mitogen-activated protein kinase inhibitors” (J Med Chem, 2008)

Key:
[1] = Drug level in rat plasma at 10 mg/kg, po after 0.5 hrs; assay type: ADME, organism-based; parameters: dose 10 mg/kg, route oral
How it was run: (§1)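 Rats given a single oral 10 mg/kg dose in 9/0.5/0.5 water/EtOH/Tween 80. Plasma drug level measured at 0.5 h and AUC0-4h calculated, each as the average of 2 rats.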

[2] = AUC (0 to 4 hrs) in rat at 10 mg/kg, po; assay type: ADME, organism-based; parameters: time < 4 hr, dose 10 mg/kg, route oral; settings: plasma; how it was run: as §1
[3] = Half life in mouse at 5 mg/kg, iv or 10 mg/kg, po; assay type: ADME, organism-based; settings: in vivo
How it was run: (§2)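 Mice dosed at 5 mg/kg i.v. or 10 mg/kg p.o., 3 mice per group. Values given as average ± SEM.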

[4] = Mean residence time in mouse at 5 mg/kg, iv or 10 mg/kg, po; assay type: ADME, organism-based; settings: in vivo; how it was run: as §2
[5] = Bioavailability in mouse at 10 mg/kg, po; assay type: ADME, organism-based; settings: in vivo; how it was run: as §2
[6] = Cmax in mouse at 5 mg/kg, iv or 10 mg/kg, po; assay type: ADME, organism-based; settings: in vivo; how it was run: as §2
[7] = Volume of distribution at steady state in mouse 5 mg/kg, iv or 10 mg/kg, po; assay type: ADME, organism-based; settings: in vivo, read-out: Vdss; how it was run: as §2
[8] = AUC (0 to 8 hrs) in mouse 5 mg/kg, iv or 10 mg/kg, po; assay type: ADME, organism-based; settings: plasma; how it was run: as §2
Caco-2 = assay: Intrinsic permeability across human Caco-2 cells; assay type: ADME, cell-based
[9] = Clearance in mouse at 5 mg/kg, iv or 10 mg/kg, po; assay type: ADME, organism-based; settings: in vivo; how it was run: as §2
[10] = Metabolic stability in rat liver microsome after 10 mins; assay type: ADME; settings: liver microsomes, read-out: Stability
How it was run: (§3)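 Rat or pooled human (10 donors) liver microsomes at about 1 mg/mL protein, 1 mM NADPH, 56 mM potassium phosphate pH 7.4, compound 3 µM final, 37 °C. Quenched with acetonitrile and parent drug quantified by LC/MS/MS. Percent parent remaining at 10 min, n = 1.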

[11] = Tmax in mouse at 5 mg/kg, iv or 10 mg/kg, po; assay type: ADME, organism-based; settings: in vivo; how it was run: as §2
[12] = Metabolic stability in human liver microsome after 10 mins; assay type: ADME; settings: liver microsomes, read-out: Stability; how it was run: as §3

Row | SMILES | concentration at 0.5 h [1] [µM] | AUC(0-t) at 4 h [2] [µM·h] | half-life [3] [h] | MRT [4] [h] | bioavailability [5] [%] | Cmax [6] [µM] | Vd [7] [L/kg] | AUC(0-t) [8] [µM·h] | Papp (Caco-2) [×10⁻⁶ cm/s] | clearance [9] [mL/min/kg] | remaining at 10 min [10] [%] | Tmax [11] [h] | remaining at 10 min [12] [%]
1 | CONC(=O)c1ccc(C)c(Nc2ncnn3cc(C(=O)NC(C)C)c(C)c23)c1 | 3.8 | 3.7 | – | – | – | – | – | – | – | – | – | – | –
2 | CONC(=O)c1ccc(C)c(Nc2ncnn3cc(C(=O)N[C@@H](C)c4ccccc4)c(C)c23)c1 | 2.1 | 2.1 | 1.2 | 0.8 | 34 | 3.7 | 1.5 | 3.8 | 13.1 | 31 | 90 | 0.5 | 72
3 | CCCNC(=O)c1cn2ncnc(Nc3cc(C(=O)NOC)ccc3C)c2c1C | 6.6 | 2.1 | 2.5 | 1 | 97 | 18 | 1.6 | 13 | 5.8 | 28 | 82 | 0.25 | 83
4 | CCCNC(=O)c1cn2ncnc(Nc3cc(NC(=O)OCC)ccc3C)c2c1C | 0.4 | 0.7 | – | – | – | – | – | – | – | – | – | – | –
5 | CC[C@H](C)NC(=O)c1cn2ncnc(Nc3cc(C(=O)NOC)ccc3C)c2c1C | 4.3 | 9.2 | – | – | – | – | – | – | – | – | 96 | – | 62
6 | CONC(=O)c1ccc(C)c(Nc2ncnn3cc(C(=O)NCc4ccccn4)c(C)c23)c1 | 3.4 | 2.8 | – | – | – | – | – | – | – | – | – | – | –
7 | CCNC(=O)c1cn2ncnc(Nc3cc(C(=O)NOC)ccc3C)c2c1C | 0.8 | 0.7 | 2.2 | 1.4 | 79 | 3.1 | 7.6 | 3.6 | 2 | 93 | 100 | 0.25 | 69
